Source: ChEMBL document CHEMBL4390647, “Efficient click chemistry towards novel 1H-1,2,3-triazole-tethered 4H-chromene-d-glucose conjugates: Design, synthesis and evaluation of in vitro antibacterial, MRSA and antifungal activities” (Eur J Med Chem, 2019)
In brackets after ≈: the same amount, converted by molar mass.

Assays:
[1] = test system: Candida albicans; test: Antifungal activity against Candida albicans SUCC 2303 after 24 to 48 hrs by broth microdilution method; assay type: functional
[2] = test system: Candida albicans; test: Antifungal activity against Candida albicans SUCC 625 after 24 to 48 hrs by broth microdilution method; assay type: functional
[3] = test system: Aspergillus flavus; test: Antifungal activity against Aspergillus flavus ATCC 64025 after 24 to 48 hrs by broth microdilution method; assay type: functional
[4] = test system: Candida albicans; test: Antifungal activity against Candida albicans ATCC 1912 after 24 to 48 hrs by broth microdilution method; assay type: functional
[5] = test system: Candida albicans; test: Antifungal activity against Candida albicans ATCC 1905 after 24 to 48 hrs by broth microdilution method; assay type: functional
[6] = test system: Aspergillus flavus; test: Antifungal activity against Aspergillus flavus ATCC 204304 measured after 72 hrs by agar dilution method; assay type: functional; conditions: ATCC 204304, 72 h
How it was run: (§1)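 Agar dilution on Sabouraud dextrose agar, with compounds at […] to 0.78 μM in twofold steps. Fungal suspensions at 10 CFU/mL as printed were applied to the compound-containing plates. Incubation at 35°C; MIC read after 72 h. Three experiments.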

[7] = test system: Staphylococcus aureus; test: Antibacterial activity against Staphylococcus aureus MRSA198 clinical isolate-1 measured after 18 to 20 hrs by microbroth dilution method; assay type: functional; conditions: MRSA198 isolate-1
[8] = test system: Klebsiella pneumoniae; test: Antibacterial activity against measured after Klebsiella pneumoniae ATCC 4352 measured after 18 to 20 hrs by microbroth dilution method; assay type: functional
How it was run: (§2)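 Inoculum from a 4–6-h broth adjusted to 0.5 McFarland, final 5 × 10⁵ CFU/mL. Incubation at 35°C for 18–20 h. MIC taken as the lowest concentration giving complete inhibition of visible growth; three experiments.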

[9] = test system: Bacillus subtilis; test: Antibacterial activity against Bacillus subtilis ATCC 11774 after 18 to 20 hrs by microbroth dilution method; assay type: functional; how it was run: as §2
[10] = test system: Pseudomonas aeruginosa; test: Antibacterial activity against Pseudomonas aeruginosa […] measured after 18 to 20 hrs by microbroth dilution method; assay type: functional; how it was run: as §2
[11] = test system: Escherichia coli; test: Antibacterial activity against Escherichia coli ATCC 25922 measured after 18 to 20 hrs by microbroth dilution method; assay type: functional; how it was run: as §2
[12] = test system: Staphylococcus aureus; test: Antibacterial activity against Staphylococcus aureus ATCC 11632 after 18 to 20 hrs by microbroth dilution method; assay type: functional; how it was run: as §2
[13] = test system: Staphylococcus aureus; test: Antibacterial activity against Staphylococcus aureus MRSA198 clinical isolate-2 measured after 18 to 20 hrs by microbroth dilution method; assay type: functional; conditions: MRSA198 isolate-2
[14] = Cytotoxicity against mouse RAW264.7 cells assessed as growth inhibition at 50 ug/mL after 120 hrs by MTT assay relative to control; assay type: cell-based; conditions: read-out: GI
How it was run: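 RAW 264.7 mouse macrophages were seeded at 25,000 cells/well and left to attach overnight. Compound in DMSO was added from a 200× concentrate, in duplicate wells, to a 50 μg/mL test level; DMSO served as control. Exposure 120 h at 37°C in 5% CO₂. MTT (4 mg/mL in PBS) was added for 4 h, formazan dissolved in DMSO, and absorbance read at 560 nm. Viability expressed as % of untreated cells, mean ± SE of at least three independent experiments.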

[15] = test system: Candida albicans; test: Antifungal activity against Candida albicans ATCC 7754 after 72 hrs by agar dilution method; assay type: functional; conditions: ATCC 7754, 72 h; how it was run: as §1
[16] = test system: Aspergillus niger; test: Antifungal activity against Aspergillus niger ATCC 439 measured after 72 hrs by agar dilution method; assay type: functional; conditions: ATCC 439, 72 h; how it was run: as §1
[17] = test system: Staphylococcus epidermidis; test: Antibacterial activity against Staphylococcus epidermidis ATCC 12228 after 18 to 20 hrs by microbroth dilution method; assay type: functional; how it was run: as §2
[18] = test system: Salmonella typhimurium; test: Antibacterial activity against Salmonella typhimurium ATCC 14028 measured after 18 to 20 hrs by microbroth dilution method; assay type: functional, Salmonella enterica subsp. enterica serovar Typhimurium; conditions: Salmonella enterica; how it was run: as §2
[19] = test system: Staphylococcus aureus; test: Antibacterial activity against Staphylococcus aureus MRSA198 clinical isolate-3 measured after 18 to 20 hrs by microbroth dilution method; assay type: functional; conditions: MRSA198 isolate-3
[20] = test system: Saccharomyces cerevisiae; test: Antifungal activity against Saccharomyces cerevisiae SH 20 after 72 hrs by agar dilution method; assay type: functional; conditions: SH 20, 72 h; how it was run: as §1
[21] = test system: Aspergillus niger; test: Antifungal activity against Aspergillus niger NCIM1196 by standard agar method; assay type: functional
[22] = test system: Candida albicans; test: Antifungal activity against Candida albicans NCIM3471 by standard agar method; assay type: functional
[23] = Antioxidant activity assessed as DPPH radical scavenging activity measured after 30 mins by spectrophotometric method; assay type: functional

SMILES | MIC [6] [µM] | MIC [7] [µM] | MIC [8] [µM] | MIC [9] [µM] | MIC [10] [µM] | MIC [11] [µM] | MIC [12] [µM] | MIC [13] [µM] | inhibition at 120 h, 50 ug/mL [14] [%] | MIC [15] [µM] | MIC [16] [µM] | MIC [17] [µM] | MIC [18] [µM] | MIC [19] [µM] | MIC [20] [µM] | also measured
N#CC1=C(N)Oc2ccc3ccccc3c2C1c1ccccc1 (centres undefined) |  |  |  |  |  |  |  |  |  |  |  |  |  |  |  | MIC [1]: > 1 µg/mL; MIC [2]: > 1 µg/mL; MIC [3]: > 1 µg/mL; MIC [4]: > 1 µg/mL; MIC [5]: > 1 µg/mL
CC(=O)OC[C@H]1O[C@@H](n2cc(COc3ccc4c(c3)OC(N)=C(C#N)C4c3ccc(Br)cc3)nn2)[C@H](OC(C)=O)[C@@H](OC(C)=O)[C@@H]1OC(C)=O (some centres undefined) | 200 (≈ 151 µg/mL) | 12.5 (≈ 9.43 µg/mL) | 200 (≈ 151 µg/mL) | 200 (≈ 151 µg/mL) | 25 (≈ 18.9 µg/mL) | 100 (≈ 75.5 µg/mL) | 25 (≈ 18.9 µg/mL) | 12.5 (≈ 9.43 µg/mL) | 25.3 | 3.12 (≈ 2.35 µg/mL) | 3.12 (≈ 2.35 µg/mL) | 100 (≈ 75.5 µg/mL) | 200 (≈ 151 µg/mL) | 12.5 (≈ 9.43 µg/mL) | 1.56 (≈ 1.18 µg/mL) | 
COc1cccc(C2C(C#N)=C(N)Oc3cc(OCc4cn([C@@H]5O[C@H](COC(C)=O)[C@@H](OC(C)=O)[C@H](OC(C)=O)[C@H]5OC(C)=O)nn4)ccc32)c1OC (some centres undefined) | 25 (≈ 18.4 µg/mL) | 12.5 (≈ 9.2 µg/mL) | 25 (≈ 18.4 µg/mL) | 12.5 (≈ 9.2 µg/mL) | 12.5 (≈ 9.2 µg/mL) | 200 (≈ 147 µg/mL) | 12.5 (≈ 9.2 µg/mL) | 12.5 (≈ 9.2 µg/mL) | 31.1 | 100 (≈ 73.6 µg/mL) | 25 (≈ 18.4 µg/mL) | 25 (≈ 18.4 µg/mL) | 12.5 (≈ 9.2 µg/mL) | 12.5 (≈ 9.2 µg/mL) | 200 (≈ 147 µg/mL) | 
COc1ccccc1C1C(C#N)=C(N)Oc2cc(OCc3cn([C@@H]4O[C@H](COC(C)=O)[C@@H](OC(C)=O)[C@H](OC(C)=O)[C@H]4OC(C)=O)nn3)ccc21 (some centres undefined) | 400 (≈ 282 µg/mL) | 400 (≈ 282 µg/mL) | 3.12 (≈ 2.2 µg/mL) |  | 3.12 (≈ 2.2 µg/mL) | 400 (≈ 282 µg/mL) | 50 (≈ 35.3 µg/mL) | 400 (≈ 282 µg/mL) | 22.1 | 200 (≈ 141 µg/mL) | 1.56 (≈ 1.1 µg/mL) | 6.25 (≈ 4.41 µg/mL) | 6.25 (≈ 4.41 µg/mL) | 200 (≈ 141 µg/mL) | 100 (≈ 70.6 µg/mL) | 
CCOC(=O)c1cc2ccc(OCc3cn(Cc4ccc(F)cc4)nn3)cc2oc1=O |  |  |  |  |  |  |  |  |  |  |  |  |  |  |  | MIC [21]: 25 µg/mL (≈ 59 µM); MIC [22]: 12.5 µg/mL (≈ 29.5 µM)
CC(=O)OC[C@H]1O[C@@H](n2cc(COc3ccc4c(c3)OC(N)=C(C#N)C4c3ccccc3)nn2)[C@H](OC(C)=O)[C@@H](OC(C)=O)[C@@H]1OC(C)=O (some centres undefined) | 100 (≈ 67.6 µg/mL) | 400 (≈ 270 µg/mL) | 400 (≈ 270 µg/mL) | 400 (≈ 270 µg/mL) | 200 (≈ 135 µg/mL) | 400 (≈ 270 µg/mL) | 200 (≈ 135 µg/mL) | 400 (≈ 270 µg/mL) | 22.9 | 100 (≈ 67.6 µg/mL) | 6.25 (≈ 4.22 µg/mL) | 25 (≈ 16.9 µg/mL) | 3.12 (≈ 2.11 µg/mL) | 200 (≈ 135 µg/mL) | 12.5 (≈ 8.45 µg/mL) | 
CCOC(=O)c1cc2ccc(OCc3cn(Cc4ccc([N+](=O)[O-])cc4)nn3)cc2oc1=O |  |  |  |  |  |  |  |  |  |  |  |  |  |  |  | IC50 [23]: 15 µg/mL (≈ 33.3 µM)
CC(=O)OC[C@H]1O[C@@H](n2cc(COc3ccc4c(c3)OC(N)=C(C#N)C4c3cccc(Cl)c3)nn2)[C@H](OC(C)=O)[C@@H](OC(C)=O)[C@@H]1OC(C)=O (some centres undefined) | 200 (≈ 142 µg/mL) | 3.12 (≈ 2.22 µg/mL) | 3.12 (≈ 2.22 µg/mL) | 6.25 (≈ 4.44 µg/mL) | 25 (≈ 17.8 µg/mL) | 6.25 (≈ 4.44 µg/mL) | 1.56 (≈ 1.11 µg/mL) | 6.25 (≈ 4.44 µg/mL) | 17.2 | 12.5 (≈ 8.88 µg/mL) | 12.5 (≈ 8.88 µg/mL) | 12.5 (≈ 8.88 µg/mL) | 6.25 (≈ 4.44 µg/mL) | 1.56 (≈ 1.11 µg/mL) | 3.12 (≈ 2.22 µg/mL) | 
COc1ccc(C2C(C#N)=C(N)Oc3cc(OCc4cn([C@@H]5O[C@H](COC(C)=O)[C@@H](OC(C)=O)[C@H](OC(C)=O)[C@H]5OC(C)=O)nn4)ccc32)cc1OC (some centres undefined) | 3.12 (≈ 2.3 µg/mL) | 25 (≈ 18.4 µg/mL) | 25 (≈ 18.4 µg/mL) | 25 (≈ 18.4 µg/mL) | 12.5 (≈ 9.2 µg/mL) | 6.25 (≈ 4.6 µg/mL) | 25 (≈ 18.4 µg/mL) | 50 (≈ 36.8 µg/mL) | 21.9 | 6.25 (≈ 4.6 µg/mL) | 200 (≈ 147 µg/mL) | 1.56 (≈ 1.15 µg/mL) | 400 (≈ 294 µg/mL) | 50 (≈ 36.8 µg/mL) | 25 (≈ 18.4 µg/mL) | 
CC(=O)OC[C@H]1O[C@@H](n2cc(COc3ccc4c(c3)OC(N)=C(C#N)C4c3ccc(Cl)cc3)nn2)[C@H](OC(C)=O)[C@@H](OC(C)=O)[C@@H]1OC(C)=O (some centres undefined) | 25 (≈ 17.8 µg/mL) | 200 (≈ 142 µg/mL) | 12.5 (≈ 8.88 µg/mL) | 400 (≈ 284 µg/mL) | 3.12 (≈ 2.22 µg/mL) | 1.56 (≈ 1.11 µg/mL) | 50 (≈ 35.5 µg/mL) | 200 (≈ 142 µg/mL) | 25.1 | 6.25 (≈ 4.44 µg/mL) | 50 (≈ 35.5 µg/mL) | 200 (≈ 142 µg/mL) | 12.5 (≈ 8.88 µg/mL) | 100 (≈ 71 µg/mL) | 1.56 (≈ 1.11 µg/mL) | 
Cc1cc(C(C)(C)C)c(O)c(C(C)(C)C)c1 [BUTYLATED HYDROXYTOLUENE] |  |  |  |  |  |  |  |  |  |  |  |  |  |  |  | IC50 [23]: 16.47 µg/mL (≈ 74.7 µM)
OC(Cn1cncn1)(Cn1cncn1)c1ccc(F)cc1F [FLUCONAZOLE] | 0.78 (≈ 0.239 µg/mL) |  |  |  |  |  |  |  |  | 0.78 (≈ 0.239 µg/mL) | 1.56 (≈ 0.478 µg/mL) |  |  |  | 0.78 (≈ 0.239 µg/mL) | MIC [21]: 12.5 µg/mL (≈ 40.8 µM); MIC [22]: 12.5 µg/mL (≈ 40.8 µM)
